These results are taken from ChEMBL document CHEMBL4138179, “Design, synthesis and cytotoxic activity of N-Modified oleanolic saponins bearing A glucosamine” (Eur J Med Chem, 2018).

SMILES strings stand for the structures. pIC50: −log10 of the molar value. A value given as a limit tells only on which side of the number the result lay.

Series [1] can be described thus: Drug uptake in human HL60 cells at 15 uM for 15 hrs by DBCO-488 probe based fluorescence confocal microscopy. Particulars: hl-60, 15 h; call rule not given here. It is filed as ADME, cell-based. The procedure, abridged:
(§1)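 HL-60 cells treated with azido-bearing compound (15 μM, 15 h); DMSO-diluted control. Cells fixed in 99% alcohol, permeabilized with 0.1% Triton X-100 in PBS for 15 min, then washed. Copper-free labeling with DBCO-488 (2 μM) plus 0.5 mg/mL BSA in PBS for 6 h. RedDot2 nuclear and CellBrite Blue membrane counterstains; imaged by confocal fluorescence microscopy.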

The test system of series [2] is PC-3. The experiment in a line: Cytotoxicity against human PC3 cells assessed as cell growth inhibition after 48 hrs by MTT assay. As to conditions: PC-3, 48 h. It is filed as functional, cell-based. The procedure, abridged: (§2)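 Cells from ATCC; HL-60 grown in IMDM, PC-3 in RPMI 1640, HT29 in DMEM, each with 10% FBS and penicillin/streptomycin, 37 °C, 5% CO2. Cells incubated without or with compound at the indicated concentrations and times. Mitochondrial MTT reduction read at 570 nm on a plate reader. IC50 given as mean ± SD of at least three independent experiments.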
Background: Tetrazolium assays rely on reduction of a dye to a coloured formazan, in cell work by metabolically active cells.

In series [3] the test system is HT-29. Briefly: Cytotoxicity against human HT-29 cells assessed as cell growth inhibition after 48 hrs by MTT assay. It is filed as functional, cell-based. As to conditions: HT-29, 48 h. The essentials: as §2
Series [4] deals with HL-60. The experiment in a line: Cytotoxicity against human HL60 cells assessed as cell growth inhibition after 48 hrs by MTT assay. Format: functional, cell-based. Particulars: HL-60, 48 h. The procedure, abridged:
as §2

Series [5] is described as follows: Drug uptake in human HL60 cell membrane at 15 uM for 15 hrs by DBCO-488-based fluorescence confocal microscopy. As to conditions: hl-60, 15 h. It is filed as ADME, cell membranes. The procedure, abridged:
as §1

The test system of series [6] is HL-60. The experiment in a line: Induction of mitochondrial membrane depolarization in human HL60 cells after 24 hrs by JC-1 staining based flow cytometry. It is filed as functional, cell-based. The essentials: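 HL-60 cells exposed to a range of compound concentrations under the MTT culture conditions, untreated control included. After 1 day, cells stained with JC-1 (final 2 μM) at 37 °C for 30 min, then harvested. Flow cytometry gives the percentage loss of mitochondrial membrane potential.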
On the technique in general: In flow cytometry, cells or beads pass a laser one at a time.

For the compound `CC1(C)CC[C@]2(C(=O)O)CC[C@]3(C)C(=CC[C@H]4C3(C)CC[C@H]3C(C)(C)[C@@H](O[C@@H]5O[C@H](CO)[C@@H](O)[C@H](O)[C@H]5NC(=O)CCc5cn(-c6cc7ccc(O)cc7oc6=O)nn5)CC[C@@]34C)[C@@H]2C1` (single isomer, unassigned), in series [1], the Drug uptake result is given as “Active”.

In the case of `C#CCCC(=O)N[C@H]1[C@H](O[C@H]2CC[C@]3(C)[C@H]4CC=C5[C@@H]6CC(C)(C)CC[C@]6(C(=O)O)CC[C@@]5(C)[C@]4(C)CC[C@H]3C2(C)C)O[C@H](CO)[C@@H](O)[C@@H]1O`, the pIC50 in series [2] was less than 4.52; in series [3], less than 4.52; in series [4] it was 4.97. Also, in series [5], the Drug uptake result was “Active”.

In the case of `CC1(C)CC[C@]2(C(=O)O)CC[C@]3(C)C(=CC[C@@H]4[C@@]5(C)CC[C@H](O[C@@H]6O[C@H](CO)[C@@H](O)[C@H](O)[C@H]6NC(=O)CN=[N+]=[N-])C(C)(C)[C@@H]5CC[C@]43C)[C@@H]2C1`, the pIC50 in series [2] was 4.65; in series [3], 4.64; in series [4], 5.04. The Drug uptake entry in series [5] is “Active”.

Turning to `CCCCCCC(=O)N[C@H]1[C@H](O[C@H]2CC[C@]3(C)[C@H]4CC=C5[C@@H]6CC(C)(C)CC[C@]6(C(=O)O)CC[C@@]5(C)[C@]4(C)CC[C@H]3C2(C)C)O[C@H](CO)[C@@H](O)[C@@H]1O`, the Activity entry in series [6] was “Dose-dependent effect”. For the same compound, the results for the pIC50 in series [2], in series [3] and in series [4] were less than 4.52, less than 4.52 and 5.55, respectively.

The term pIC50 denotes the negative decadic logarithm of the IC50, by convention in mol/L.
